Mdm2-MdmX inh – inhibitors of human Mdm2/MdmX interaction; O15151+Q00987; SaOS-2 split-luciferase Mdm2/MdmX complementation, luminescence; inhibition, % at 8 µM; 330,000 tested, 3% active;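 active = inhibition of at least 50% at 8 µM in the primary screen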
Target sequence (O15151 whole entry, looked up): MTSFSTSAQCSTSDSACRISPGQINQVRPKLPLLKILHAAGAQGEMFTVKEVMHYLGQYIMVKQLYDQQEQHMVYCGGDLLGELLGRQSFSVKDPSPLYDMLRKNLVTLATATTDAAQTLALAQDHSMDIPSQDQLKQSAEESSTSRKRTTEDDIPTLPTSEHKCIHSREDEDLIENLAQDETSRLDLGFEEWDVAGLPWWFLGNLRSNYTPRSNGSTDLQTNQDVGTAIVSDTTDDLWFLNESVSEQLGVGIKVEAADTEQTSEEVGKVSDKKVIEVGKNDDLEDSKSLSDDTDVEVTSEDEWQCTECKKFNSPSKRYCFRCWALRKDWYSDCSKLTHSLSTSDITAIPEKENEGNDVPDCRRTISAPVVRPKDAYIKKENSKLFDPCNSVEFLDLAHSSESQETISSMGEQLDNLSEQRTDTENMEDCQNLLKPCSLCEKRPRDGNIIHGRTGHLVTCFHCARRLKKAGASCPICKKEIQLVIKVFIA
Target sequence (Q00987 whole entry, looked up): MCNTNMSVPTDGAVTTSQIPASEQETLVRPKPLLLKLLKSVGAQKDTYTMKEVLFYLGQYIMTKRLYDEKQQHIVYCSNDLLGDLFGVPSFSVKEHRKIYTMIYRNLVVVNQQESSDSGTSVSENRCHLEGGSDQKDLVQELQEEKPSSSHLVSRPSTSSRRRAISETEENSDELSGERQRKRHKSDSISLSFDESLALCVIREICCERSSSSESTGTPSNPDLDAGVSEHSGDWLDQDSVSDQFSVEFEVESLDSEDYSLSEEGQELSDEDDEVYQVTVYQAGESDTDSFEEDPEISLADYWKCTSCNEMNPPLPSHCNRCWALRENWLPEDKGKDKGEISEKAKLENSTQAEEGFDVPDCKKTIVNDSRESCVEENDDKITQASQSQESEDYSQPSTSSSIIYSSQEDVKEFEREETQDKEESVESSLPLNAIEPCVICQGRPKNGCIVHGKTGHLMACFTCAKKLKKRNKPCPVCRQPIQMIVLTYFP
Apaf-1 inh – blocks human Apaf-1 apoptosome activity; reconstituted apoptosome caspase-3 activity, DEVD-Rh110 fluorescence; 330,000 tested, 0.71% active; inhibition, % at 20 µM; O14727; active = inhibition of at least 40% at 20 µM;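 also: plate controls were DMSO wells for no effect and DEVD-CHO caspase inhibitor wells for full effect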
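System: reconstituted apoptosome with Apaf-1, cytochrome c, caspase-9, procaspase-3, dATP; Signal: Rh110 fluorescence intensity; Schedule: 30 min compound preincubation, 50 min activation, room temperature; Reagent: cytochrome c trigger plus (Z-DEVD)2-Rh110 caspase-3 substrate.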
XBP1 UPR activ – adaptive UPR (XBP1) activation; CHO-XBP1 luciferase reporter, IRE1-XBP1 UPR activation, luminescence; percent of tunicamycin response, DMSO as zero; activation, % at 20 µM; 330,000 tested, 0.33% active;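 active = versus positive control, 20 µM dose yields 30% or more activation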;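 also: 100% = tunicamycin at 10 µg/mL and 0% = DMSO only wells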
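Test system: CHO-XBP1 luciferase reporter cells | Buffer or medium: Serum-containing F12 medium, 10% FBS | Schedule: 6 h compound exposure at 37 °C, 5% CO2 | Detection: Steady-Glo luciferase glow luminescence, 10 min after reagent addition | Read-out basis: Activation, % of tunicamycin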
UPR CHOP act – activators of apoptotic arm of unfolded protein response (CHOP). CHO-CHOP luciferase reporter, UPR activation, luminescence; percent of tunicamycin response over DMSO baseline. activation, % at 10 µM. 330,000 tested, 0.34% active. AID 449763;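 active = at 10 µM dose, activation of 40% or more, normalized to positive control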;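 also: 100% = tunicamycin at 10 µg/mL and 0% = DMSO alone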
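System: CHO-CHOP luciferase reporter cell line | Buffer or medium: F12 medium containing 10% fetal bovine serum | Doses: One dose, 10 µM in 0.5% DMSO | Times: 6 h compound exposure at 37 °C after overnight seeding | Signal: Luciferase luminescence | Read-out: % activation vs tunicamycin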
UBC13 inh – human UBC13 polyubiquitination inhibition; P61088; UBC13 polyubiquitin chain formation, TR-FRET; inhibition, % at 20 µM; 330,000 tested, 0.47% active; in the data active = inhibition above about 45%, passing the limit was not always enough
Mdm2 MdmX conf – confirmation of human Mdm2/MdmX interaction inhibitors; shares compounds with Mdm2-MdmX inh; Mdm2-MdmX binding, luminescent assay; inhibition, % at 8 µM; 10,000 tested, 55% active; in the data active = inhibition above about 40%
Full FLuc ctr – full-length luciferase inhibition in Mdm2/MdmX counter-screen; inhibition, % at 8 µM; shares compounds with Mdm2-MdmX inh; 6,200 tested, 77% active; SaOS-2 full-length luciferase counterscreen, luminescence;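 active = mean inhibition at 8 µM reaching about 37%, which flags the compound as non-specific, limit read from the data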;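 also: p53-null SaOS-2 cells with luciferase driven by a doxycycline-inducible promoter; compound on cells about two nights before reading with doxycycline added after day one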
Numbers without * were called inactive; . = no result shown. A selection: hits, their analogues and other compounds. The true share with any hit is near 4.1%.

SMILES	Mdm2-MdmX inh	Apaf-1 inh	XBP1 UPR activ	UPR CHOP act	UBC13 inh	Mdm2 MdmX conf	Full FLuc ctr
COC(=O)[C@@]1(Cc2ccccc2)[C@H]2C(=O)N(Cc3ccccc3)C(=O)[C@H]2[C@H]2CN=C(SCc3ccc(Cl)cc3)N21	99*	21	0	11	.	99*	53*
COCCCn1c(=O)c2ccccc2n2c(=S)[nH]nc12	5	3	-4	1	-4	.	.
N#CC1(NC(=O)CN2C(=O)c3ccc([N+](=O)[O-])cc3C2=O)CCCCC1	-1	3	-3	1	-7	.	.
CCn1nc(C)c(CN2CCCC(CO)(Cc3cccc(Cl)c3)C2)c1C (configuration not stated)	-9	-16	1	0	-1	.	.
COc1ccc(CCNC(=O)c2cc3c(=O)n4ccccc4nc3n(C3CCCCC3)c2=N)cc1	61*	13	2	2	2	38	69*
O=C(Nc1nc2ccccc2s1)c1cc(-c2ccco2)nc2ccccc12	66*	18	-1	1	6	45*	55*
O=C(NCCCn1ccnc1)c1cc(-c2cccs2)on1	-60	5	6	6	-13	.	.
O=C(NCC(c1ccc(F)cc1)N1CCOCC1)c1ccc([N+](=O)[O-])o1 (configuration not stated)	2	16	4	8	-16	.	.
COc1cccc(/C=C2\SC(=S)N(CC3CCCO3)C2=O)c1 (configuration not stated)	-7	13	1	2	-1	.	.
COc1ccc(OC)c(C2CC(=O)c3c([nH]c(C(=O)OC(C)C)c3C)C2)c1 (configuration not stated)	52*	13	21	0	3	44*	83*
CCOC(=O)/C=C/COc1ccccc1[N+](=O)[O-]	3	9	0	7	16	.	.
CCCC#CCN1CCN(C23CC4CC(CC(C4)C2)C3)CC1	-21	-5	-3	-2	13	.	.
COC(=O)[C@@]12CCCCN1[C@H](c1ccc(-c3cccc(Cl)c3)cc1)[C@H]1C(=O)N(C)C(=O)[C@H]12	33	28	1	2	-7	.	.
CCN(CC)CCNC(=O)c1ccc(NC(=O)c2cc(-c3ccco3)nc3ccccc23)cc1	55*	12	-3	2	38	22	.
Cc1ccc(C)c(C(=O)CN2C(=O)c3ccccc3S2(=O)=O)c1	68*	-4	-3	-1	-8	60*	100*
O=C(COc1ccc(C(=O)NCCc2ccccc2)cc1)Nc1ccccc1	-21	-5	-3	0	4	.	.
COc1ccc([N+](=O)[O-])cc1NC(=O)COC(=O)c1ccccc1O	23	-20	0	1	4	.	.
O=C(Oc1ccc(Cl)c2cccnc12)N1CCOCC1	3	-2	-1	-1	4	.	.
N=c1c(C(=O)NCCc2ccccc2)cc2c(=O)n3ccccc3nc2n1CC1CCCO1 (configuration not stated)	11	8	6	2	7	.	.
O=C(CSc1ccccn1)Nc1ccc(NC(=O)CSc2ccccn2)cc1	17	-11	-1	-1	5	.	.
O=C(Nc1ccccn1)C1CCN(c2ncnc3c2nc2n3CCCCC2)CC1	18	-8	-1	-1	22	.	.
Cc1nn(-c2ccccc2Cl)c(Cl)c1/C=N/Nc1cccc(C(=O)O)c1	73*	4	-5	-8	-18	83*	124*
COc1ccc(S(=O)(=O)N(C)c2ccc(C(=O)NCC3CCCO3)cc2)cc1OC (configuration not stated)	12	5	0	-2	4	.	.
COc1ccc2c(c1)OC[C@H]1[C@H]2N2C(=O)c3cc(C)ccc3NC(=O)[C@@]2(C)[C@H]1c1ccccc1	29	24	-5	0	-3	.	.
Cc1nn2c(NCc3ccccn3)cc(C(C)(C)C)nc2c1-c1ccccc1	62*	22	0	0	10	20	.
SMILES	Mdm2-MdmX inh	Apaf-1 inh	XBP1 UPR activ	UPR CHOP act	UBC13 inh	Mdm2 MdmX conf	Full FLuc ctr
CCS(=O)(=O)c1ncc(Cl)c(C(=O)Nc2ccc(S(=O)(=O)N(C)c3ccccc3)cc2)n1	98*	19	-11	-11	15	100*	51*
COc1ccccc1N1CCN(C2CCCN(C(=O)c3cc(C4CC4)on3)C2)CC1 (configuration not stated)	24	-2	-6	0	8	.	.
Cc1cccc(C(=O)OCC(=O)NC(=O)Cc2ccccc2)c1O	-2	8	-3	0	11	.	.
Cc1cccnc1NC(=S)NC(=O)c1cccs1	-186	-21	3	6	10	.	.
COc1ccc(/C=C2/NC(=O)N(Cc3ccccc3F)C2=O)cc1OC	85*	-5	1	-1	12	7	.
CCN1C(=O)[C@H]2[C@@H](c3ccc(-c4cccc(Cl)c4)cc3)N[C@@](CC(C)C)(C(=O)OC)[C@H]2C1=O	52*	26	0	-1	-6	22	.
CCN(CC(=O)Nc1ccc(OC)cc1)C(=O)c1cc(-c2cccs2)nn1-c1ccccc1	60*	21	-3	5	3	55*	90*
N=c1ccn(CC(=O)c2ccc(-c3ccccc3)cc2)cc1	66*	6	0	-1	1	69*	41*
COCCCNC(=O)c1ccc(Cn2c(=O)c3ccccc3n(Cc3ccccc3C#N)c2=O)cc1	53*	8	2	-1	3	19	.
Cc1nc(NCc2ccc3c(c2)OCO3)c2nnn(Cc3ccccc3)c2n1	77*	-8	5	0	2	38	67*
COc1cccc(-n2sc3c(c2=S)-c2cc(OC)ccc2NC3(C)C)c1	51*	-9	3	0	6	39	76*
O=C(NCc1nc2ccccc2[nH]1)C1=C[C@H](C2CCCCC2)C[C@H](OCc2ccc(CO)cc2)O1	68*	24	-2	-1	-6	44*	67*
Cc1ccccc1NC(=O)Cn1nnc(-c2ccc(CN3CCC(C)CC3)cc2)n1	-3	-4	2	-1	4	.	.
COc1ccc2oc(C(=O)Nc3nc(C)cs3)c(C)c2c1	-145	-17	0	5	0	.	.
On1onc2c3cc(-c4ccccc4)nc3ccc21	69*	3	5	11	17	58*	65*
Cc1nc(C(=O)Nc2ccccc2Cl)cc2c1[nH]c1ccccc12	80*	6	2	4	3	57*	56*
Cc1ccc2oc(/N=C(\N)NC(=O)C(C)(C)C)nc2c1	87*	2	-10	-8	4	94*	32
CCc1ccc(N=c2c([N+](=O)[O-])nn(-c3ccc4c(c3)OCCO4)n2O)cc1	41	23	-1	0	-27	.	.
COCCN(C(=O)COC(=O)/C=C/c1cccs1)c1c(N)n(Cc2ccccc2)c(=O)[nH]c1=O	10	6	1	1	3	.	.
CCOc1ccc(N(CC(=O)Nc2ccc(OC)cc2OC)S(=O)(=O)c2c(C)[nH]c(=O)[nH]c2=O)cc1	-28	2	-1	2	-18	.	.
CC1CCC(C(C)C)C(OC(=O)Cn2c(-c3ccc(F)cc3)[n+](C)c3ccccc32)C1 (configuration not stated)	89*	29	4	1	15	93*	57*

Screens as filed in PubChem.
